Sampled rows, rich in hits. Any-hit rate of the full collection: about 1.8%.
MC4R antag cAMP = MC4R antagonists of cAMP signaling, primary screen, cell-based, TR-FRET, antagonist arm of biased-ligand search. MC4R-expressing cells, MTII-stimulated cAMP, LANCE TR-FRET. inhibition, % at 6.5 µM. AID 540295, 2011. 360,000 tested, 0.48% active. Melanocortin receptor 4 (Homo sapiens), P32245;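 active means inhibition above its plate's cutoff, the mean of tested wells on that plate plus 3 SD, cut at about 29% in these data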
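System – human MC4R-expressing U2OS cells · Also added – Melanotan II · Dosing – one concentration, 6.5 µM nominal · Timing – 30-min compound, 1-h challenge, 1-h detection, room temperature · Measured by – Eu-cAMP/anti-cAMP TR-FRET, emission 671 nm · Replicates – singlicate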
NTR1 ag = agonists of human NTR1, primary screen, imaging, U2OS cells, beta-arrestin-GFP, high content; NTR1-U2OS beta-arrestin-GFP spot imaging, agonist mode; 330,000 tested, 0.17% active; activation, % at 20 µM; Neurotensin receptor type 1 (Homo sapiens), P30989;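 active means activation at or above 40% of the spot to cytoplasm intensity ratio, with at least 20 cells analyzed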
Target sequence (P30989 whole entry, looked up): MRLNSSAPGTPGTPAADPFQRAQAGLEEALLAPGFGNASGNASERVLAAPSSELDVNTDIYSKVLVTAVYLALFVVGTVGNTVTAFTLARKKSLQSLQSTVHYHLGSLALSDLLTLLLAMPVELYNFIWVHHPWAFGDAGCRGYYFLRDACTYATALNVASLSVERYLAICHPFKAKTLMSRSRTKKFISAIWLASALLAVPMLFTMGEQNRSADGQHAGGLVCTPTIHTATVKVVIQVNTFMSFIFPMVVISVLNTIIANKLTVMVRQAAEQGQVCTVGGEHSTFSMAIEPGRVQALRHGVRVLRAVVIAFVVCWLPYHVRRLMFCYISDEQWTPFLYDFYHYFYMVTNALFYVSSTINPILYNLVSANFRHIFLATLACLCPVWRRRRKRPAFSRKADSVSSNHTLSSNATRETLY
AI-2 QS modul = Vibrio harveyi AI-2 quorum sensing modulators, primary screen, JMH597 strain, luminescence/OD600 ratio. Vibrio harveyi JMH597 AI-2 luminescence/OD600 ratio, 9 h; stronger effect = lower value; strain lacks LuxN and CqsS sensors; 0 = neutral-control median. activity change, % at 7.5 µM. 300,000 tested, 0.4% active. AID 2094, 2009; in the data active means activity change below about -75%, passing the limit was not always enough;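 further: luminescence divided by OD600 gain over 9 h not by final OD600 alone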
MC4R ag barr = MC4R agonists recruiting beta-arrestin, primary screen, cell-based, luminescence, agonist arm of biased-ligand search; Melanocortin receptor 4 (Homo sapiens), P32245; activation, % at 8.9 µM; U2OS MC4R beta-arrestin complementation; percent of melanotan II response, DMSO zero; 360,000 tested, 0.98% active;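 active means activation above a per-plate cutoff, the mean activation of sample wells on that plate plus 3 SD, cut at about 8% in these data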
cAMP nonselect = nonselective cAMP signaling inhibitors, parental cells, counter-screen for MC4R biased antagonist project, cell-based, TR-FRET, U2OS, forskolin, triplicate | inhibition, % at 6.5 µM | LANCE TR-FRET | shares compounds with MC4R antag cAMP | 1,600 tested, 26% active;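 active means mean inhibition over triplicates above the low-control well mean plus 3 SD, set per campaign, cut at about 13% in these data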;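 further: signal is single emission at 671 nm which falls as cellular cAMP rises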
MC4R antag conf = MC4R cAMP antagonists, retest, confirmation, cell-based, TR-FRET | shares compounds with MC4R antag cAMP | MC4R-expressing cells, MTII-stimulated cAMP | inhibition, % at 6.5 µM | 1,600 tested, 27% active; in the data active means inhibition above about 29%
Of the large screens only hits and unclear results are named; the others gave an inactive call (follow-up assays come after a bar, where shown).

CN(C)c1cccc(NC(=O)c2ccco2)c1	none
COc1ccccc1CN(C)C(=O)c1ccc(COc2ccccc2)cc1	MC4R antag cAMP 31.4 | cAMP nonselect inactive | MC4R antag conf inactive
C=C1[C@@H](O)[C@H](CC(C)C)N(Cc2ccccc2Br)S1(=O)=O	none (no result: NTR1 ag, AI-2 QS modul)
C[C@H]1CN([C@@H](C)CO)S(=O)(=O)c2ccc(Br)cc2O[C@@H]1CN(C)C(=O)Cc1ccccc1	none (no result: NTR1 ag, AI-2 QS modul)
CCCCCCCNC(=O)C1(CC2CC(c3ccc(Cl)cc3)=NO2)CCN(C(=O)CCCCCBr)CC1 (stereo not given)	none
COc1ccc(N2CCN(C(=O)NCc3ccc(OC)c(Cl)c3)CC2)cc1	MC4R antag cAMP 31 | cAMP nonselect inactive | MC4R antag conf inactive
O=c1oc(-c2ccc(F)cc2)nc2ccsc12	none
C=CCn1nnnc1-c1cccc(Cl)c1	MC4R antag cAMP 34.5 | cAMP nonselect inactive | MC4R antag conf inactive
COC(=O)CSc1nnc(-c2ccc(S(=O)(=O)NCc3ccccc3Cl)cc2)o1	MC4R antag cAMP 36.1 | cAMP nonselect inactive | MC4R antag conf 40.3
CC(C)(C)OC(=O)CNC(=O)c1[nH]cnc1C(=O)NCC(=O)OCc1ccccc1	MC4R antag cAMP 42 | cAMP nonselect inactive | MC4R antag conf inactive
O=C(N[C@H]1C/C=C\C[C@H](CC(=O)N(CCO)Cc2ccccc2)C(=O)NC[C@H](c2ccccc2)OC1=O)OCC1c2ccccc2-c2ccccc21	MC4R antag cAMP 32 (no result: AI-2 QS modul) | cAMP nonselect inactive | MC4R antag conf inactive
COc1ccc(-c2csc(NC(=O)c3cccc(N4C(=O)CCC4=O)c3)n2)cc1C	MC4R antag cAMP 58.3 | cAMP nonselect 17.9 | MC4R antag conf 33.5
O=C(CSc1ccc(-c2ccc(F)cc2)nn1)NCc1ccco1	none
CCOc1cc(N2CCOCC2)c(OCC)cc1NCC(=O)N1CCN(Cc2ccccc2)CC1	MC4R antag cAMP 29 | cAMP nonselect inactive | MC4R antag conf inactive
CC(c1ccccc1C(O)(c1ccccc1)c1ccccc1)N(C)C (stereo not given)	MC4R antag cAMP 29.5 | cAMP nonselect inactive | MC4R antag conf inactive
COc1ccc(/C=N/Nc2cc(C)nc(NS(=O)(=O)c3ccc(C)cc3)n2)cc1	MC4R antag cAMP 31.9 | cAMP nonselect inactive | MC4R antag conf inactive
O=C(NCc1nc(-c2ccccc2)no1)Nc1ccc(F)cc1	none
COc1ccc(NC(=O)/C(Cl)=C(/Cl)S(=O)Cc2ccccc2)cn1 (stereo not given)	none
COc1ccc(-c2cn3nc(SCC(=O)NCC4CCCO4)ccc3n2)cc1 (stereo not given)	none
Cc1[nH]n(-c2ccccc2)c(=O)c1C=NC1CCCCCC1	MC4R antag cAMP 33.5 | cAMP nonselect inactive | MC4R antag conf inactive
O=S(=O)(c1ccccc1)C1CON(Cc2ccccc2)C1c1ccccc1 (stereo not given)	MC4R antag cAMP 29.7 | cAMP nonselect inactive | MC4R antag conf inactive
Cc1cc(=O)c(C(=O)O)nn1-c1ccccc1F	none
CC1CC(C)CN(C(=O)Nc2ccc(Br)cc2)C1 (stereo not given)	MC4R antag cAMP 30 | cAMP nonselect inactive | MC4R antag conf inactive
N#CCC(=O)Nc1ccc(C(=O)OCC(=O)Nc2ccccc2Sc2ccccc2)cc1	MC4R antag cAMP 31 | cAMP nonselect inactive | MC4R antag conf inactive
O=C(/C=C/c1cccs1)N1CCC2(CC1)Oc1ccc(Cl)cc1C(=O)C21CC(c2cccnc2)=NO1 (stereo not given)	MC4R antag cAMP 28.6 | cAMP nonselect inactive | MC4R antag conf inactive
Cc1nn(Cc2c(F)c(F)c(F)c(F)c2F)c(C)c1NC(=O)c1ccc(COc2cc(Cl)ccc2Cl)cc1	none
Cc1ccc(CN2CC(C(=O)NCC(=O)Nc3c(C)cccc3C)CC2=O)cc1 (stereo not given)	none
O=C(O)CCCC1(C(=O)O)CCCC1	none (no result: NTR1 ag, AI-2 QS modul)
CCC(=O)N(CC(=O)Nc1sc(C)c(C)c1C(N)=O)C1CCCC1	MC4R antag cAMP 29 | cAMP nonselect inactive | MC4R antag conf inactive
COc1ccc(CS(=O)(=O)/C(Cl)=C(/Cl)C(=O)Nc2ccc(OC)nc2)cc1	MC4R antag cAMP 44 | cAMP nonselect 33 | MC4R antag conf 37
CCS(=O)(=O)Nc1ccc(-c2nnc(SCC(=O)OC)o2)cc1	none
COc1ccc(C(CC(=O)c2ccc(C)cc2)C(C#N)C#N)cc1OC (stereo not given)	MC4R antag cAMP 29.6 | cAMP nonselect inactive | MC4R antag conf inactive
COC(=O)COc1ccc(S(=O)(=O)N2CCN(c3ccc(OC)cc3)CC2)cc1	MC4R antag cAMP 30.1 | cAMP nonselect 17.9 | MC4R antag conf 46.4
CCOc1ccc(NC(=O)COc2cccc3c2CCN(Cc2cccnc2)C3=O)cc1	none
COc1ccccc1NC(=O)CCNS(=O)(=O)c1ccc2c(c1)CCN2C(C)=O	none
CC(C)CN(C(=O)COC(=O)c1nc(Cl)ccc1Cl)C1CCS(=O)(=O)C1 (stereo not given)	MC4R antag cAMP 36 | cAMP nonselect inactive | MC4R antag conf inactive
CCc1ccc(OCC(=O)NNC(=S)NC(=O)C2CCCCC2)c(Br)c1	none
Cc1ccc(-n2cccc2/C=C2\C(=N)N3N=C(C(C)C)SC3=NC2=O)cc1	MC4R antag cAMP 73 | cAMP nonselect inactive | MC4R antag conf inactive
CCOC(=O)CSc1nnc(-c2ccc(S(=O)(=O)NCc3cccs3)cc2)o1	MC4R antag cAMP 38.5 | cAMP nonselect 15.4 | MC4R antag conf 41.5
Cc1c(C(=O)Oc2ccc(-c3cnc4ccccc4n3)cc2)cccc1[N+](=O)[O-]	none
CCOC(=O)Cc1csc(NC(=O)CSc2nnc(-c3ccc(NS(=O)(=O)CC)cc3)o2)n1	MC4R antag cAMP 29.5 | cAMP nonselect inactive | MC4R antag conf inactive
COc1cccc(NC(=O)[C@H](NC(=O)[C@@H]2Cc3ccccc3CN2)c2ccccc2)c1	none
COc1cc(-c2cnc3c(NC=O)cc(-c4cccnc4)cn23)cc(OC)c1OC	none (no result: NTR1 ag, AI-2 QS modul)
Cc1ccc(-c2cnc3c(c2)C(=O)N([C@H](C)CO)C[C@@H](C)[C@@H](CN(C)C(=O)Cc2ccccc2)O3)cc1	none (no result: NTR1 ag, AI-2 QS modul)
CC(=O)c1sc(NC(=O)c2cccc(N3C(=O)CCC3=O)c2)nc1-c1ccccc1	MC4R antag cAMP 67.5 | cAMP nonselect inactive | MC4R antag conf inactive
C=C(C)[C@@H]1C2=CC(C(=O)OC)=C(C[C@H](C(=C)C)[C@H]3O[C@H]3C3=C[C@H]1OC3=O)O2	MC4R antag cAMP 36 (no result: NTR1 ag, AI-2 QS modul) | cAMP nonselect 14 | MC4R antag conf 45
